High-throughput results from PubChem.
KCNK9 inh: human KCNK9 channel inhibition | HEK293 KCNK9, FluxOR thallium flux fluorescence; active compounds read low | B-score at 10 µM | actives 1.2% (n = 310,000) | AID 488922;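 active = ratio B-score over 3 SD below the library mean, with starting fluorescence within 5 SD of its mean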;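 also: negative B-score means less thallium flux so channel inhibition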
KCNQ1 block: inhibitors of human KCNQ1 potassium channel; P51787; AID 2642; CHO-K1 KCNQ1, FluxOR thallium flux fluorescence; active compounds read high; actives 1.3% (n = 310,000); B-score at 10 µM;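 active = compounds whose thallium flux B-score, printed positive for inhibition, exceeds three library SD while starting fluorescence stays within three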;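 also: channel opened by potassium depolarization with thallium stimulus after 20 min compound exposure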
Target sequence (P51787 whole entry, looked up): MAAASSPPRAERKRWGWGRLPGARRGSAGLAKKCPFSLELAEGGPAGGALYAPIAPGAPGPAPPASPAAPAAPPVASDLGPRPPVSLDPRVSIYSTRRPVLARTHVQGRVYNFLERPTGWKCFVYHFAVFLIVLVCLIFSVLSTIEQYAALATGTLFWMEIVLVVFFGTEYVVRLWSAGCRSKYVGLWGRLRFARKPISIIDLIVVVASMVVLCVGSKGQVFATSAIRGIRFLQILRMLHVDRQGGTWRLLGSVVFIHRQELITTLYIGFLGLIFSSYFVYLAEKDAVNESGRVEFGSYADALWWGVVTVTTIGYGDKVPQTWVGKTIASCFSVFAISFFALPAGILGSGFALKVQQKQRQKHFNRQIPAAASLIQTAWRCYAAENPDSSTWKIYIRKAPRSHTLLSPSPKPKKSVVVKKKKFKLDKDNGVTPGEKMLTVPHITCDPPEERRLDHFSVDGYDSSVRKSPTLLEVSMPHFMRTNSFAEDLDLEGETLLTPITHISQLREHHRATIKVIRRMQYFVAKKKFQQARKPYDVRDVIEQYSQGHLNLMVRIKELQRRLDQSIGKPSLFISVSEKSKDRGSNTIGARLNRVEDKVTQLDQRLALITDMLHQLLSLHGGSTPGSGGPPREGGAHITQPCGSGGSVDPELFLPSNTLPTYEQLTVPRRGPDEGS
Kir21 inh: inhibitors of mouse Kir2.1 inward-rectifier potassium channel; P35561; HEK293-Kir2.1, FluxOR thallium flux fluorescence; active compounds read low; B-score at 10 µM; actives 0.85% (n = 310,000); AID 1672;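 active = fluorescence ratio B-score at or below minus 3 SD of library scores, with starting-brightness B-score within 2 SD, cut at about -4.2 in these data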;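 also: channel flux triggered by added potassium and thallium sulfate stimulus; B-score of peak minus minimum fluorescence over baseline after thallium stimulus; more negative B-score means stronger Kir2.1 block with less thallium influx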
hERG rescue: shields human hERG channel from block by proarrhythmic agents. Q12809. CHO-hERG, FluxOR thallium flux, dofetilide IC70 present. activation (rescue from dofetilide block), less the hit threshold, % at 10 µM. actives 0.51% (n = 310,000);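 active = activation above the mean of controls blocked by dofetilide plus 5 SD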;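 also: thallium influx through hERG after potassium depolarization seen as dye fluorescence rise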
KCNQ1 pot: potentiates or activates the human KCNQ1 potassium channel | P51787 | CHO-K1 KCNQ1, thallium flux FluxOR fluorescence; active compounds read high | B-score at 10 µM | actives 0.35% (n = 310,000) | AID 2648;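 active = fluorescence ratio B-score, a plate-corrected score, at least three library SD, with initial intensity B-score within 5 SD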
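Doses: Single concentration per compound, DMSO matched to controls | Test system: KCNQ1-transfected CHO-K1 cells | Timing: 90 min dye loading and 20 min compound exposure, both at room temperature | Measured by: Kinetic FluxOR thallium fluorescence, 10-s 1-Hz baseline, 110-s post-stimulus read | Medium: Assay buffer with matched DMSO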
KCNK3 block: human KCNK3 channel inhibition, primary screen; O14649; CHO-KCNK3 thallium flux, FluxOR fluorescence; active compounds read low; B-score at 10 µM; actives 0.84% (n = 340,000);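 active = B-score under library mean minus 4 SD, starting fluorescence ratio at most library mean plus 5 SD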;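 also: more negative B-score means stronger inhibition of thallium flux through KCNK3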
An asterisk follows results filed as active; i = inactive; x = no result given. Rows were chosen to be rich in hits. Some 3.8% of all compounds tested hit in one or more screens of this group.

SMILES	KCNK9 inh	KCNQ1 block	Kir21 inh	hERG rescue	KCNQ1 pot	KCNK3 block
Cc1cc(C=O)c(C)n1C(C)C	i	i	-0.06	-4	i	i
FC(F)(F)c1cccc(C2NCc3ccccc3-n3cccc32)c1 (stereo not drawn)	i	i	-2.4	-6	i	i
O=C(O)Cn1cc(/C=C2\C(=O)NC(=O)N(c3ccc(Cl)cc3)C2=O)c2ccccc21	i	i	-0.83	-5	i	i
CC1(C)CC(=O)C(C=NCCN2CCN(C(=O)Cc3ccc(F)cc3)CC2)=C(O)C1	i	i	0	-11	i	i
CCOc1ccc(C=C2C(=O)NC(=S)NC2=O)cc1OCC	x	x	x	x	x	i
CN1CCN(CCOC2c3ccccc3CSc3ccc(Cl)cc32)CC1 (stereo not drawn)	i	i	-4.8*	-6	i	i
CC1(C)C(C(=O)N2CCN(c3ccc(Cl)cc3)CC2)C1(C)C	i	i	1.3	-7	i	i
CCCCCCCSc1cc(OC)c(CCN(C)C)cc1OC	i	i	-9.9*	-26	i	i
COc1cc2cc(C(=O)N3CC(COS(C)(=O)=O)c4ccc(O)cc43)[nH]c2c(OC)c1OC (stereo not drawn)	x	x	x	x	x	i
NNCc1ccccc1	x	x	x	x	x	i
C=CC[N+]1(C)C2CCC1CC(O)C2 (stereo not drawn)	i	i	0.75	6.2*	i	i
Cc1csc(=N)n1Cc1ccccc1	i	i	0.23	-10	i	i
CN1CSC(=S)N(C)C1	i	13*	0.11	-29	i	i
Cc1ccnc(NS(=O)(=O)c2ccc(N=Cc3c(O)n(C)c(=O)n(C)c3=O)cc2)n1	i	i	-0.01	-5	i	i
Cc1ccc(-c2cc(-c3ccccc3)cc(-c3ccccc3)[n+]2-c2ccc(C(=O)O)cc2)cc1	i	i	1.1	-3	i	i
O=C(Cn1cc(C(=O)c2ccccc2)c2ccccc21)NCc1ccco1	-9*	i	-1.1	-8	i	i
COc1cc(OC)c(OC)cc1CN1CCN(C(=O)Cc2ccccc2)CC1	i	i	-0.02	-2	i	i
O=C1C2C3CCC(O3)C2C(=O)N1CCO (stereo not drawn)	i	i	-0.53	-5	i	i
CC12C(C(=O)O)C1(c1ccccc1)C2C(=O)O (stereo not drawn)	x	x	x	x	x	i
O=S(=O)(c1ccccc1)N1CCCCC1c1cccnc1 (stereo not drawn)	i	i	-2.5	8.4*	i	i
CN1CC(C(=O)c2cccc(C(F)(F)F)c2)C(c2ccc(Cl)cc2)C1 (stereo not drawn)	i	i	-6.8*	-12	i	i
O=S(=O)(c1ccc(Cl)cc1)N1CCCC1c1cccnc1 (stereo not drawn)	i	i	-5.2*	-3	i	i
CC1(O)CCN2C(=O)CCc3cccc1c32 (stereo not drawn)	x	x	x	x	x	i
Cn1cc(/C=C2\C(=O)NC(=O)N(c3ccccc3)C2=O)c2ccccc21	-8*	i	0.01	-8	i	i
COc1cc2c(ccc3c4cc(OC)c(OC)cc4c[n+](C)c23)cc1O	x	x	x	x	x	i
SMILES	KCNK9 inh	KCNQ1 block	Kir21 inh	hERG rescue	KCNQ1 pot	KCNK3 block
COC(=O)C1=C(C(=O)OC)SC2(S1)C(C(=O)OC)=C(C(=O)OC)Sc1c2ssc1=O	x	x	x	x	x	i
CCOc1cc(C=C2C(=O)NC(=O)NC2=O)ccc1OS(=O)(=O)c1ccccc1	i	i	-5.5*	-10	i	i
Cc1ccc(C(=O)N[C@@H](C)CN2C3=NC[C@@H](Cc4ccccc4)N3C[C@H]2Cc2ccc(O)cc2)cc1Br	i	i	-5.7*	-21	i	x
COc1ccc(-n2c(O)c(C(C)=NCc3ccc4c(c3)OCO4)c(=O)[nH]c2=O)cc1	i	i	-0.84	-6	i	i
C[C@]1(O)CC[C@H]2[C@@H]3CCC4=CC(=O)CC[C@]4(C)[C@@]3(F)[C@@H](O)C[C@@]21C	x	x	x	x	x	-9.8*
COc1ccc(OC)c(N2C(=O)/C(=C/c3ccco3)C(=O)NC2=S)c1	i	i	1.9	8.4*	i	x
CCCCn1c(=O)c(C(=O)NCc2ccccc2)c(O)c2ccccc21	i	8*	-1.2	-2	i	i
O=c1[nH]c(=S)n(-c2ccc(Cl)cc2)c(O)c1/C=N/N1CCOCC1	i	i	0.1	-12	i	i
NC(N)=N/N=C/c1ccc(N2CCOCC2)cc1	i	i	-0.94	-13	i	i
CSc1ccc(CNC(C)C(O)c2ccccc2)cc1 (stereo not drawn)	i	i	-5.5*	-16	i	i
Oc1ccc(O)c2c1C1(Cl)C(Cl)=C(Cl)C2(Cl)C1(Cl)Cl	x	x	x	x	x	i
COc1ccc(-c2cc(-c3ccccc3)[n+](C)c(-c3ccccc3)c2)cc1	i	12*	-2.5	-28	i	i
COc1ccc(CCNCc2ccccc2)cc1	i	i	-2.9	-9	i	i
CN1C(=O)/C(=C/c2ccc(Cl)s2)C(=O)NC1=S	i	i	0.27	5.2*	i	i
O=P(Nc1cccnc1)(Oc1ccccc1Cl)Oc1ccccc1Cl	i	i	-4.8*	-18	i	i
Oc1ccccc1-[n+]1c(-c2ccccc2)cc(-c2ccccc2)cc1-c1ccccc1	i	14*	-12*	-43	i	i
Clc1ccc(CSC(Cn2ccnc2)c2ccc(Cl)cc2Cl)cc1 (stereo not drawn)	i	6*	-0.07	-16	i	i
CC(NCC#Cc1ccccc1)C(O)c1ccccc1 (stereo not drawn)	i	i	-0.85	-14	i	i
CC(CC(C)(C)N1CC1)=NNC(=O)Nc1cccc2ccccc12	x	x	x	x	x	i
COc1ccccc1NP1(=O)OCC(C)([N+](=O)[O-])CO1 (stereo not drawn)	x	x	x	x	x	i
CCOc1ccc(-n2c(O)c(/C=C3\C=Nc4ccccc43)c(=O)[nH]c2=O)cc1	i	9*	-0.54	-5	i	i
COc1ccc(NP(=O)(Oc2ccccc2OC)Oc2ccccc2OC)cc1	i	i	-1.3	-13	i	i
O=C(Nc1ccccc1)N1Cc2ccccc2-n2nncc2C1	x	x	x	x	x	i
c1ccc(CNc2c3c(nc4ccccc24)CCC3)cc1	i	i	-6.6*	-27	i	i
CSCc1nnc2n1-c1ccc(Cl)cc1C(c1ccccc1)=NC2	i	i	-0.74	-4	i	i
NC(N)=N/N=C/c1ccc(N(c2ccccc2)c2ccccc2)cc1	i	7*	-6.2*	-33	i	i
Cc1ccsc1/C=C1\C(=O)NC(=S)N(C)C1=O	i	8*	0.02	-3	i	i
Nc1ccc(S(=O)(=O)N2CCCCC2c2cccnc2)cc1 (stereo not drawn)	i	i	-1.4	-3	i	i
